ChEMBL document CHEMBL3864185, “Identification of N-(2-Phenoxyethyl)imidazo[1,2-a]pyridine-3-carboxamides as New Antituberculosis Agents” (ACS Med Chem Lett, 2016)
In brackets after ≈: the same amount, converted by molar mass.

What was measured:
[1] = system: Mycobacterium tuberculosis; assay: Antimycobacterial activity against isoniazid/rifampicin-resistant Mycobacterium tuberculosis isolate 11168 after 7 days by microplate alamar blue assay; assay type: functional; conditions: isolate 11168, 168 h
In short: (§1)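 Microplate Alamar Blue Assay against clinical MDR M. tuberculosis isolates 11168 and 9160, both resistant to isoniazid and rifampicin. Read-out was fluorescence. MIC was the lowest concentration that reduced fluorescence by >90% versus the mean of replicate bacterium-only controls.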

[2] = system: Mycobacterium tuberculosis; assay: Antimycobacterial activity against isoniazid/rifampicin-resistant Mycobacterium tuberculosis isolate 9160 after 7 days by microplate alamar blue assay; assay type: functional; conditions: isolate 9160, 168 h; in short: as §1

SMILES | MIC [1] [µg/mL] | MIC [2] [µg/mL]
Cc1ccc2nc(C)c(C(=O)NCCOc3ccc(Cl)cc3)n2c1 | 0.025 (≈ 0.0727 µM) | 0.028 (≈ 0.0814 µM)
Cc1cccc(OCCNC(=O)c2c(C)nc3ccc(C)cn23)c1 | 0.026 (≈ 0.0804 µM) | 0.033 (≈ 0.102 µM)
Cc1ccc2nc(C)c(C(=O)NCCOc3ccc(Br)cc3)n2c1 | 0.036 (≈ 0.0927 µM) | 0.051 (≈ 0.131 µM)
COc1cccc(OCCNC(=O)c2c(C)nc3ccc(C)cn23)c1 | 0.029 (≈ 0.0854 µM) | 0.035 (≈ 0.103 µM)
Cc1ccc2nc(C)c(C(=O)NCCOc3ccccc3C)n2c1 | 0.036 (≈ 0.111 µM) | 0.05 (≈ 0.155 µM)
COc1ccc(OCCNC(=O)c2c(C)nc3ccc(C)cn23)cc1 | 0.026 (≈ 0.0766 µM) | 0.034 (≈ 0.1 µM)
Cc1ccc2nc(C)c(C(=O)NCCOc3ccccc3)n2c1 | 0.03 (≈ 0.097 µM) | 0.047 (≈ 0.152 µM)
NNC(=O)c1ccncc1 [ISONIAZID] | > 40 | > 40
CO[C@H]1/C=C/O[C@@]2(C)Oc3c(C)c(O)c4c(O)c(c(/C=N/N5CCN(C)CC5)c(O)c4c3C2=O)NC(=O)/C(C)=C\C=C\[C@H](C)[C@H](O)[C@@H](C)[C@@H](O)[C@@H](C)[C@H](OC(C)=O)[C@@H]1C [RIFAMPIN] | 36.9 (≈ 44.8 µM) | 38.6 (≈ 47 µM)
